Data taken from ChEMBL document CHEMBL4513216, “Probing the Open Global Health Chemical Diversity Library for Multistage-Active Starting Points for Next-Generation Antimalarials” (ACS Infect Dis, 2020).

Assay: Toxicity liver stage against HepG2, at 10uM
Format: cell-based
Parameters: test concentration 10 uM, cell line HepG2-A16-CD81EGFP
Conditions: human, HepG2-A16-CD81EGFP cells; read-out: INHIBITION
How it was run: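 Uninfected HepG2-A16-CD81EGFP cells, 3 × 10^3 per well, 1536-well, plated on prespotted compound at 10 μM final, parasite-free screening media added to match infected plates; puromycin 10 μM positive, DMSO 0.5% negative; run in parallel with 48 h PbLuc assay at 37 °C, 5% CO2; viability by CellTiter-Glo luminescence, normalized to controls.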

| SMILES | cytotoxicity at 10 µM [%] |
| --- | --- |
| Cc1noc([C@@]23CCO[C@@H]2CCN(C(=O)c2ccsc2)C3)n1 | 9.1 |
| O=C(c1ccnc(C2CCNCC2)c1)N1CCCC(CO)C1 (stereo unspecified) | 3.9 |
| CC(C)c1cc(NC(=O)CNC2CCc3ncnn3C2)on1 (stereo unspecified) | 4.44 |
| COC(=O)C1=NN2C(=NS(=O)(=O)c3ccccc32)N1 | -8.57 |
| NC1CCCc2c1cnn2-c1cc(F)cc(F)c1 (stereo unspecified) | 6.54 |
| COc1ncc(C2(O)CCN(Cc3cc(F)ccc3F)CC2)c(OC)n1 | -16.1 |
| CN(Cc1ccccn1)CC1CCCN1c1cccnn1 (stereo unspecified) | 2.43 |
| CN1CCC(CNC(=O)c2ccc3cccc(Cl)c3n2)C1 (stereo unspecified) | -8.93 |
| Cc1cccc(=O)n1CCCNc1nc(N(C)C)nc2c1CCNC2 | -0.545 |
| Cc1c[nH]c(C2CCCN2C(=O)CCc2c(C)n[nH]c2C)n1 (stereo unspecified) | -1.4 |
| Cc1cnn(CC2CCCN2Cc2coc(-c3cccc(F)c3)n2)c1 (stereo unspecified) | 1.2 |
| CCN(C(=O)Nc1cccnc1OC)C1CC1 | -9.11 |
| COCC(=O)NCc1cc(=O)n2c(n1)CN(Cc1ccncc1)CCC2 | -99.9 |
| Cc1nc(C)n(CC2CN(CCc3ccncc3)CCO2)n1 (stereo unspecified) | -14.7 |
| Nc1nc2c(c(N3CCN(C(=O)c4cccs4)CC3)n1)CCCC2 | 7.9 |
| CC(C)CN1CCC(NC(=O)NCCC(=O)NCc2ccccc2)CC1 | 1.64 |
| CC(=O)NCc1ccc(S(=O)(=O)NC(=O)c2ccc3c(c2)COC3)cc1 | 6.42 |
| Cc1noc(C)c1C(C)C(=O)N1CCCN(C)c2ccc(Cl)cc21 (stereo unspecified) | 3.89 |
| CC1CCN(CC2CCN(C(=O)c3c[nH]c4ncccc34)CC2)CC1 | 10 |
| COc1ccc(C2CCCN2C(=O)c2cc3c([nH]c2=O)CCC3)cc1 (stereo unspecified) | -10.7 |
| CC(C)[C@@H]1CN(c2ccc(C(F)(F)F)cn2)C[C@H]1NS(C)(=O)=O | 8.46 |
| Cc1cc(C(=O)NCc2cccnc2N2CCCC(O)C2)[nH]n1 (stereo unspecified) | 4.52 |
| CN(CCO)Cc1nnc(C2CCN(C(=O)c3ccccn3)CC2)n1C | 0.5 |

| SMILES | cytotoxicity at 10 µM [%] |
| --- | --- |
| COc1ccc(C2SC(C)=Nc3c2c(=O)[nH]n3C2CCCCC2)cc1O (stereo unspecified) | 1 |
| O=C1NC2(CCN(C(=O)CN3CCOCC3)CC2)Nc2ccc(Cl)cc21 | 0.961 |
| CC(C)S(=O)(=O)N1CCCC(c2nnc(Cn3ccnc3)n2C)C1 (stereo unspecified) | -2.83 |
| COC(=O)CC(c1ccc(OC)c(OC)c1OC)c1c(O)n[nH]c1C (stereo unspecified) | 4.02 |
| CCn1cnnc1CNC(=O)NC(c1ccc(OC)cc1)C1CC1 (stereo unspecified) | 1.77 |
| Cc1nc(N2C[C@@H](CN3CCCN(C)CC3)[C@@H](CO)C2)c2ccsc2n1 | -6.56 |
| NC(=O)c1csc(N2C[C@@H](CN3CCC(O)CC3)[C@@H](CO)C2)n1 | 0.984 |
| CC(C)(C)NC(=O)Cn1c(=O)n(Cc2ccco2)c2ncccc21 | -6 |
| CC(O)CN1CCN(C(=O)c2ccc3c(c2)COC3)CC1 (stereo unspecified) | -6.44 |
| CN(C)CC(=O)N1Cc2nnn(C)c2C(COCC2CC2)C1 (stereo unspecified) | -99.4 |
| CCOc1ccc(CN2C(=O)CC3(CCCC3)C2=O)nc1 | -4.01 |
| O=C1CO[C@@H]2CN(C3CCOCC3)C[C@H]2N1Cc1cccc(F)c1 | -77 |
| CS(=O)(=O)c1ccc(OCCNCc2ccc(F)cc2)cc1 | -8.86 |
| Cc1cccc(OCCC(=O)N(C)CC(C)C#N)c1C (stereo unspecified) | -0.555 |
| CCCC(=O)NCc1ccc(N2CCCCC2)cc1 | 3.54 |
| Cc1ccc(O)c(-c2cc(NCCO)nc3[nH]ccc23)c1 | 14.1 |
| CC(C)n1nc2c(cc1=O)CN(CCCN1CCCC1=O)CC2 | -8.08 |
| CCc1noc(C(C)N2CCN(c3ccc(C#N)cn3)CC2)n1 (stereo unspecified) | 4.78 |
| O=C(COC1CCCC1)N1CCCN(c2ncccn2)CC1 | 15.9 |
| CC(C)N1CCC(Nc2ccn(C)n2)C1=O (stereo unspecified) | -0.794 |
| O=C(NCc1nnc2n1CCC2)c1ccc(Br)s1 | 2.74 |
| CCc1ccc(CCC(=O)N2CCC(=O)Nc3cccnc32)cc1 | -46.7 |
| CCCC(=O)n1ccn(S(=O)(=O)c2ccc(C)cc2)c1=O | 8.08 |

| SMILES | cytotoxicity at 10 µM [%] |
| --- | --- |
| O=C(Nc1ccc2c(c1)OC1(CCCCC1)O2)c1ccc(=O)[nH]n1 | 14.1 |
| Cc1ccc(CN2CC3(CCN(C(=O)c4cscn4)C3)C2)o1 | 5.28 |
| Cc1nccc(CN2CC[C@@]3(CCCN3Cc3ccccc3)[C@@H](O)C2)n1 | -6.05 |
| CCc1noc(C(C)N2CCN(CCN3CCCC3=O)CC2)n1 (stereo unspecified) | -9.37 |
| Cn1c(-c2ccccc2Cl)nc2cc(C(=O)NCCS(C)(=O)=O)cnc21 | -3.2 |
| COc1ccc(CN2CCc3ncnc(C4CCOC4)c3CC2)cc1 (stereo unspecified) | -9.25 |
| CCc1c(C)nc(-n2nc(-c3cccs3)cc2N)[nH]c1=O | -4.47 |
| CNC(=O)c1ccc(C2CN(C(=O)c3cnn(C)c3)CCO2)nc1 (stereo unspecified) | -24.2 |
| CC(=O)NCCSCCOc1cccc(Br)c1 | 10.1 |
| Cc1ccnc(NCc2cn3c(C)csc3n2)n1 | -5.66 |
| CC(=O)NCC(=O)N1CCc2nc(C)nc(C)c2CC1 | -12 |
| CC(C)[C@@H]1CN(S(=O)(=O)c2cccc(C(=O)O)c2)C[C@H]1N(C)C | -39.1 |
| Cn1cc(CN2CCc3ncnc(N4CCCC4)c3CC2)cn1 | -0.818 |
| Cc1cc(CN2CCN(c3ccc4nncn4n3)C(C)C2)on1 (stereo unspecified) | 6.91 |
| O=C(COc1ccccc1NCc1ccoc1)N1CCOCC1 | 3.61 |
| CC(O)CN1CCN(C(=O)c2cccn2Cc2cccnc2)CC1 (stereo unspecified) | -9.15 |
| Cc1nc(N(C)C)nc(C)c1NC(=O)c1ccccc1F | 41.7 |
| Cn1ccc(C(=O)N2CCCC(n3cncn3)C2)cc1=O (stereo unspecified) | -2.43 |
| CCC(C)NC(=O)Cn1c(Nc2cc(C)cc(C)c2)nc(C)cc1=O (stereo unspecified) | 9.91 |
| Cc1cnc(C(=O)N(C)[C@@H]2CCC[C@@H](Oc3ccccc3)[C@@H]2O)cn1 | -15.3 |
| O=C1C(NS(=O)(=O)c2cccc(F)c2)CCN1Cc1ccccc1 (stereo unspecified) | -1.67 |
| CNc1ccc(CC2CCCN(C(=O)c3scnc3C)C2)nn1 (stereo unspecified) | -10.4 |
| CCCC(NC(=O)c1cncc(C)c1)c1nnn[nH]1 (stereo unspecified) | -15.5 |

| SMILES | cytotoxicity at 10 µM [%] |
| --- | --- |
| Cc1ccc2c(c1)C(=O)NCC1(CCN(C(=O)c3csc(C)c3)CC1)O2 | -27.7 |
| CCOc1ccc(CN2C(=O)CC(C)(C)C2=O)nc1 | -11.9 |
| Cc1cccc2[nH]c(C3CCCN3Cc3ccc(CO)o3)nc12 (stereo unspecified) | 10.3 |
| Cc1ccc(C(=O)N2CCSCC2)cc1NC(C)C | -3.42 |
| CNC(=O)[C@H]1C[C@@H]2CCN(Cc3ccncc3)C[C@H]2O1 | 10.3 |
| N#CC1(NC(=O)c2ccc(-c3nc(C4CC4)n[nH]3)cc2)CC1 | -10.7 |
| COc1ccc(-c2nc(CN(C)Cc3nncn3C)c(C)o2)c(C)c1C | -8.87 |
| Cc1cnn(C2CCCN(C(=O)c3cc(C4CC4)on3)C2)c1 (stereo unspecified) | -11.4 |
| O=C(N1CCOCC1)N1CCC(Nc2ccncn2)CC1 | -57 |
| Cc1occc1C(=O)N1CCC[C@]2(C[C@@H](OCc3ccccn3)CO2)C1 | -72.4 |
| COc1cccc2c3c(c(=O)n(C)c12)CCC(C)(C)O3 | 0.55 |
| Cc1cnn(CC(C)NCc2cccc(C#N)c2)c1 (stereo unspecified) | -2.62 |
| Cc1nc(C)n(CC2CCCN(Cc3nc(-c4ccco4)no3)C2)n1 (stereo unspecified) | -11.5 |
| CC(C)=CCC1(CO)CCCN(Cc2nccs2)C1 (stereo unspecified) | -1.23 |
| OCc1n[nH]c(-c2ccc(F)cc2)n1 | -4.64 |
| CCN(C)C1COC2(CCN(C(=O)c3ccc4[nH]ccc4c3)CC2)C1 (stereo unspecified) | -5.96 |
| O=C(CN1CCSC(c2ccccc2)C1)NCc1ccccn1 (stereo unspecified) | 14.5 |
| Cc1ccc(N2N=C(C(N)=O)S(=O)(=O)c3cccnc32)cc1 | 4.28 |
| Cc1noc(C)c1CNCC1CCCN1c1cccnn1 (stereo unspecified) | 3.3 |
| CN(C(=O)c1ccccn1)c1nc2c(s1)CCc1c-2cnn1C | 11.7 |
| CCOCCCn1c(NC(=O)c2cnc(C)cn2)nc2ccccc21 | -18.7 |
| Cc1ccc(OCC(=O)N(C)Cc2cccc(F)c2)cn1 | 27.6 |
| CNc1cc(C)nc(C2CCN(CCO)CC2)n1 | 1.56 |

| SMILES | cytotoxicity at 10 µM [%] |
| --- | --- |
| COc1ccc2c3c1CN(S(C)(=O)=O)CC3=CC(C)(C)CO2 | 7.77 |
| c1ccc(CN2CC[C@H]3[C@H]2CCN3c2ncccn2)nc1 | 1.24 |
| Cc1cc(C)n(CCCNC(=O)NCc2c(C)cc(C)[nH]c2=O)n1 | -1.12 |
| COc1ccc(F)cc1NC(=O)NCC1(C)COC1 | 6.26 |
| COCC1CC2(CCN(C(N)=O)CC2)CN1Cc1csc(C)n1 (stereo unspecified) | 8.98 |
| OCC(CO)N1CCC(c2nnc(Cn3ccnc3)n2C2CC2)CC1 | -4.36 |
| CCOc1cc(CN[C@@H]2COC[C@H]2Cc2cc(C)no2)ccc1O | 14.8 |
| NC(=O)N1CCC(NCc2cc(C(F)(F)F)ccc2Cl)CC1 | -0.651 |
| Cc1nc[nH]c1CN1CCCC12CCN(c1nc3ccccc3s1)CC2 | -0.369 |
| CCCNC(=O)CCC(=O)N1CCC(c2n[nH]c(C3CC3)n2)CC1 | -3.82 |
| O=C(O)c1cccc(CC2CCN(c3ncccn3)CC2)c1 | -134 |
| CS(=O)(=O)c1ccc(CN2CCCCC2c2cccc(F)c2)cc1 (stereo unspecified) | -17.4 |
| CCOCCCNC(=O)c1nnn(Cc2ccccc2)c1OC | 9.32 |
| Cc1ccc2nc(CN3CCC(O)(Cn4ccnc4)CC3)cc(O)c2c1 | -47.8 |
| CNC(=O)CN1CC[C@H]2CN(C(=O)c3ccoc3)C[C@H]2C1 | -2.8 |
| CC1COCCN1c1ncnc2sccc12 (stereo unspecified) | 14.1 |
| CN(CC(=O)N1CCN(c2cnccn2)CC1)c1ccc(Cl)cn1 | -0.487 |
| Cc1cccc(OCc2ccc(C(=O)N3N=CCC3(O)C(F)(F)F)o2)c1 (stereo unspecified) | 25.2 |
| O=C(O)c1ccc2c(c1)C1(CCCCC1)CN2C(=O)c1cccc(F)c1 | 2.49 |
